{"source": "the RNAGym collection of RNA variant scans (doi:10.1126/science.aae0568)", "parents": {"B1": {"name": "tRNA (parent)", "chain": "GUUCCGUUGGCGUAAUGGUAACGCGUCUCCCUCCUAAGGAGAAGACUGCGGGUUCGAGUCCCGUACGGAACG"}}, "note": "Fewer inactive variants are shown than the library holds.", "data": [{"variants_of": "B1", "test": "yeast fitness relative to wild type (ratio to wild type); higher = fitter; tRNA-Arg(CCU), competitive growth, 37 C, YPD", "outline": "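Start and end populations of a pooled competition were compared by 100-nucleotide paired-end sequencing of gene amplicons. The Saccharomyces cerevisiae strains carried tRNA-Arg(CCU) gene variants at the native genomic locus, synthesised with a 3% per-site mutation rate at 69 sites, and competed in YPD at 37°C for 24 hours in six parallel replicates. Darwinian fitness relative to wild type was based on the change in genotype frequencies. Genotypes required ≥ 100 starting reads, and estimates < 0.5 were set to 0.5.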", "values": [{"variant": "C24G A69C", "yeast fitness": 0.617}, {"variant": "C24G A70C", "yeast fitness": 0.666}, {"variant": "C24G C27A", "yeast fitness": 0.616}, {"variant": "C24G C27A A45C C62G C66U", "yeast fitness": "≤ 0.5"}, {"variant": "C24G C27G A37G", "yeast fitness": 0.575}, {"variant": "C24G C27U", "yeast fitness": 0.73}, {"variant": "C24G C27U A37G", "yeast fitness": 0.536}, {"variant": "C24G C27U A40U A57G C62G", "yeast fitness": "≤ 0.5"}, {"variant": "C24G C27U A40U U59C", "yeast fitness": "≤ 0.5"}, {"variant": "C24G C27U A40U U59C G68A", "yeast fitness": 0.582}, {"variant": "C24G C27U C33U G50A", "yeast fitness": "≤ 0.5"}, {"variant": "C24G C27U C33U G50C", "yeast fitness": "≤ 0.5"}, {"variant": "C24G C27U C33U G50C A69U", "yeast fitness": "≤ 0.5"}, {"variant": "C24G C27U C33U G50C G63A G68A", "yeast fitness": 0.528}, {"variant": "C24G C27U C33U G52C A65G", "yeast fitness": "≤ 0.5"}, {"variant": "C24G C27U C62U A70U", "yeast fitness": "≤ 0.5"}, {"variant": "C24G C29A A43U A57G G68C", "yeast fitness": "≤ 0.5"}, {"variant": "C24G C29A A43U G68C", "yeast fitness": 0.561}, {"variant": "C24G C29A C30U G50A C62U", "yeast fitness": "≤ 0.5"}, {"variant": "C24G C29A G50C A57C", "yeast fitness": "≤ 0.5"}, {"variant": "C24G C29G A37G G52A C62U", "yeast fitness": "≤ 0.5"}, {"variant": "C24G C29G C33U", "yeast fitness": "≤ 0.5"}, {"variant": "C24G C29U G50A", "yeast fitness": "≤ 0.5"}, {"variant": "C24G C29U G51C", "yeast fitness": 0.576}, {"variant": "C24G C29U G51C A70U", "yeast fitness": "≤ 0.5"}, {"variant": "C24G C29U U35C", "yeast fitness": "≤ 0.5"}, {"variant": "C24G C30A C62G", "yeast fitness": "≤ 0.5"}, {"variant": "C24G C30A G44C U47C", "yeast fitness": 0.567}, {"variant": "C24G C30A G44C U47C U59A A69C A70C", "yeast fitness": 0.884}, {"variant": "C24G C30A U47C G63A", "yeast fitness": "≤ 0.5"}, {"variant": "C24G C30G C31U U35A A36U G44A G63C", "yeast fitness": 0.86}, {"variant": "C24G C30G G39A", "yeast fitness": 0.593}, {"variant": "C24G C30G G39A G52A C55U", "yeast fitness": "≤ 0.5"}, {"variant": "C24G C30G G52A C60A", "yeast fitness": "≤ 0.5"}, {"variant": "C24G C30U A43U", "yeast fitness": 0.549}, {"variant": "C24G C30U C31A", "yeast fitness": "≤ 0.5"}, {"variant": "C24G C30U C31U C61U G67C", "yeast fitness": "≤ 0.5"}, {"variant": "C24G C30U C34A A45G G51A", "yeast fitness": "≤ 0.5"}, {"variant": "C24G C30U C34A G51A", "yeast fitness": 0.542}, {"variant": "C24G C30U C46A", "yeast fitness": 0.616}, {"variant": "C24G C30U C61G", "yeast fitness": "≤ 0.5"}, {"variant": "C24G C30U G44C", "yeast fitness": "≤ 0.5"}, {"variant": "C24G C30U U32A A45G C62U", "yeast fitness": "≤ 0.5"}, {"variant": "C24G C31A", "yeast fitness": 0.526}, {"variant": "C24G C31A A42G A43U", "yeast fitness": "≤ 0.5"}, {"variant": "C24G C31A C33U U35A A57G", "yeast fitness": 0.529}, {"variant": "C24G C31A C66U", "yeast fitness": "≤ 0.5"}, {"variant": "C24G C31A U64A", "yeast fitness": "≤ 0.5"}, {"variant": "C24G C31G A36G A65U", "yeast fitness": "≤ 0.5"}, {"variant": "C24G C31G A36G G44A A69G", "yeast fitness": "≤ 0.5"}, {"variant": "C24G C31G A43U", "yeast fitness": 0.596}, {"variant": "C24G C31G C61G", "yeast fitness": 0.507}, {"variant": "C24G C31G G50A G68C", "yeast fitness": "≤ 0.5"}, {"variant": "C24G C31U", "yeast fitness": 0.571}, {"variant": "C24G C31U C33G", "yeast fitness": "≤ 0.5"}, {"variant": "C24G C31U C55A", "yeast fitness": "≤ 0.5"}, {"variant": "C24G C31U G50C C60G G63A", "yeast fitness": 0.545}, {"variant": "C24G C33G A36C A37C A42C", "yeast fitness": 0.505}, {"variant": "C24G C33G A36C A37C A42C A65U", "yeast fitness": "≤ 0.5"}, {"variant": "C24G C33G G51A U53A G56A G67C", "yeast fitness": 0.541}, {"variant": "C24G C33G U53C C55U", "yeast fitness": 0.567}, {"variant": "C24G C33U A37U C49G U64C", "yeast fitness": "≤ 0.5"}, {"variant": "C24G C33U A37U G67A", "yeast fitness": "≤ 0.5"}, {"variant": "C24G C33U A70G", "yeast fitness": "≤ 0.5"}, {"variant": "C24G C33U C61A A69U", "yeast fitness": "≤ 0.5"}, {"variant": "C24G C33U U47G", "yeast fitness": "≤ 0.5"}, {"variant": "C24G C34G", "yeast fitness": 0.55}, {"variant": "C24G C34G A69U", "yeast fitness": "≤ 0.5"}, {"variant": "C24G C34G G44C", "yeast fitness": "≤ 0.5"}, {"variant": "C24G C34G U53A", "yeast fitness": 0.552}, {"variant": "C24G C34U U35A A65U", "yeast fitness": 0.578}, {"variant": "C24G C34U U53C C55G C62A", "yeast fitness": "≤ 0.5"}, {"variant": "C24G C46A", "yeast fitness": 0.937}, {"variant": "C24G C46U", "yeast fitness": 0.654}, {"variant": "C24G C46U A69U", "yeast fitness": 0.595}, {"variant": "C24G C46U A70U", "yeast fitness": 0.642}, {"variant": "C24G C49A", "yeast fitness": "≤ 0.5"}, {"variant": "C24G C49G A70U", "yeast fitness": "≤ 0.5"}, {"variant": "C24G C49G C55A", "yeast fitness": "≤ 0.5"}, {"variant": "C24G C49U C55G", "yeast fitness": "≤ 0.5"}, {"variant": "C24G C55U G67C", "yeast fitness": "≤ 0.5"}, {"variant": "C24G C61G", "yeast fitness": 0.537}, {"variant": "C24G C66A", "yeast fitness": 0.576}]}]}
